Reference: ChEMBL document CHEMBL1123920, “Leukotriene D4 antagonists and 5-lipoxygenase inhibitors. Synthesis of benzoheterocyclic [(methoxyphenyl)amino]oxoalkanoic acid esters” (J Med Chem, 1987)

How the values were obtained:
Rattus norvegicus [1] = organism: Rattus norvegicus; assay: Tested for metabolic activation counted as mean number of revertants in strains TA98, TA100, TA1535, and TA1538, three plates per treatment at 0.015 mg per plate, without activation in the absence of S-9 rat liver homogenates in Ames test; type: functional, organism-based
Rattus norvegicus [2] = organism: Rattus norvegicus; assay: Tested for metabolic activation counted as mean number of revertants in strains TA98, TA100, TA1535, and TA1538, three plates per treatment at 0.005 mg per plate, without activation in the absence of S-9 rat liver homogenates in Ames test; type: functional, organism-based
Rattus norvegicus [3] = organism: Rattus norvegicus; assay: Tested for metabolic activation counted as mean number of revertants in strains TA98, TA100, TA1535, and TA1538, three plates per treatment at 0.15 mg per plate, without activation in the absence of S-9 rat liver homogenates in Ames test; type: functional, organism-based
Cavia porcellus = assay: Ability to inhibit the Ovalbumin induced bronchospasm in guinea pig was determined in vivo at a dose of 50 mg/kg id; type: functional; settings: route intraduodenal
Summary of the method: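 Guinea pigs were challenged with LTD4 or ovalbumin to induce bronchospasm, and test agent was given intraduodenally. Read-out is percent inhibition of bronchospasm. Significance uses a two-tailed Student's t test (p < 0.05). N is the number of treated animals.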

Rattus norvegicus [4] = organism: Rattus norvegicus; assay: Tested for metabolic activation counted as mean number of revertants in strains TA98, TA100, TA1535, and TA1538, three plates per treatment at 0.05 mg per plate, with activation provided by S-9 rat liver homogenates in Ames test; type: functional, organism-based
[5] = test system: Cysteinyl leukotriene receptor (Cavia porcellus); assay: Inhibition of LTD4 induced bronchospasm in guinea pig was determined in at 50 mg/kg i.d.
Rattus norvegicus [6] = organism: Rattus norvegicus; assay: Tested for metabolic activation counted as mean number of revertants in strains TA98, TA100, TA1535, and TA1538, three plates per treatment at 0.005 mg per plate, with activation provided by S-9 rat liver homogenates in Ames test; type: functional, organism-based
Rattus norvegicus [7] = organism: Rattus norvegicus; assay: Tested for metabolic activation counted as mean number of revertants in strains TA98, TA100, TA1535, and TA1538, three plates per treatment at 0.015 mg per plate, with activation provided by S-9 rat liver homogenates in Ames test; type: functional, organism-based
Rattus norvegicus [8] = organism: Rattus norvegicus; assay: Tested for metabolic activation counted as mean number of revertants in strains TA98, TA100, TA1535, and TA1538, three plates per treatment at 0.05 mg per plate, without activation in the absence of S-9 rat liver homogenates in Ames test; type: functional, organism-based
Rattus norvegicus [9] = organism: Rattus norvegicus; assay: Tested for metabolic activation counted as mean number of revertants in strains TA98, TA100, TA1535, and TA1538, three plates per treatment at 0.15 mg per plate, with activation provided by S-9 rat liver homogenates in Ames test; type: functional, organism-based
Rattus norvegicus [10] = organism: Rattus norvegicus; assay: Tested for metabolic activation counted as mean number of revertants in strains TA98, TA100, TA1535, and TA1538, three plates per treatment at 0.5 mg per plate, with activation provided by S-9 rat liver homogenates in Ames test; type: functional, organism-based
[11] = target: T1, Polyunsaturated fatty acid 5-lipoxygenase (Rattus norvegicus, UniProt P12527); assay: (§1) Ability to inhibit Lipoxygenase in vitro was determined
T1 sequence (P12527 whole entry): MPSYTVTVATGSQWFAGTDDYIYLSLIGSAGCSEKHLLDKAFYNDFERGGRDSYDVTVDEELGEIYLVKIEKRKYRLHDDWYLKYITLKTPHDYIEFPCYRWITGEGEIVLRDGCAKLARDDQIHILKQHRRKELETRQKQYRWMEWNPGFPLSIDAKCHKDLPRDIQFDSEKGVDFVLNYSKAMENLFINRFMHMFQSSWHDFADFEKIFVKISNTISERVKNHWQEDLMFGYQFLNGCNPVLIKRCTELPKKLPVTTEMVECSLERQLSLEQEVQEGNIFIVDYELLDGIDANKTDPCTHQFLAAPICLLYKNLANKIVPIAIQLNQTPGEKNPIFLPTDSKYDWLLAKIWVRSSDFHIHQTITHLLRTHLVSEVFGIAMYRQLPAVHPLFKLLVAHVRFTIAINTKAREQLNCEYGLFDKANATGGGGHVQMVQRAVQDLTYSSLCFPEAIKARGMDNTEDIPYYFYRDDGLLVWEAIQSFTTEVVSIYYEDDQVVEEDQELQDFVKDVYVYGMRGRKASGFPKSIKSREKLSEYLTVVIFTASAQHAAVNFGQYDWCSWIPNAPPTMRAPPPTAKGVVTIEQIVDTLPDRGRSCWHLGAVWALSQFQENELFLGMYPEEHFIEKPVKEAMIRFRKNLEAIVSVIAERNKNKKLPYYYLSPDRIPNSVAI

[12] = target: T2, Polyunsaturated fatty acid 5-lipoxygenase (Rattus norvegicus) (UniProt P12527); assay: Ability to inhibit Lipoxygenase in vitro was determined; NA is <50% inhibition at 100 uM
T2 sequence (whole entry): T1 sequence (P12527 whole entry)
Summary of the method: (§2)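 Source is rat polymorphonuclear leukocyte (PMN) 5-lipoxygenase. IC50 values come from nonlinear regression analysis, significant at p < 0.05.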

[13] = target: T1, Polyunsaturated fatty acid 5-lipoxygenase; assay: as §1; summary of the method: as §2; remark: listed apart in the source
Rattus norvegicus [14] = organism: Rattus norvegicus; assay: Tested for metabolic activation counted as mean number of revertants in three plates per treatment at 0.02 mg per plate, with activation provided by S-9 rat liver homogenates in Ames test; type: functional, organism-based
Rattus norvegicus [15] = organism: Rattus norvegicus; assay: Tested for metabolic activation counted as mean number of revertants in strains TA98, TA100, TA1535, and TA1538, three plates per treatment at 0.2 mg per plate, with activation provided by S-9 rat liver in Ames test; type: functional
Rattus norvegicus [16] = organism: Rattus norvegicus; assay: Tested for metabolic activation counted as mean number of revertants in strains TA98, TA100, TA1535, and TA1538, three plates per treatment at 2.0 mg per plate, without activation in the absence of S-9 rat liver homogenates in Ames test; type: functional, organism-based
Rattus norvegicus [17] = organism: Rattus norvegicus; assay: Tested for metabolic activation counted as mean number of revertants in strains TA98, TA100, TA1535, and TA1538, three plates per treatment at 2.0 mg per plate, with activation provided by S-9 rat liver homogenates in Ames test; type: functional, organism-based
Rattus norvegicus [18] = organism: Rattus norvegicus; assay: Tested for metabolic activation counted as mean number of revertants in strains TA98, TA100, TA1535, and TA1538, three plates per treatment at 0.02 mg per plate, without activation in the absence of S-9 rat liver homogenates in Ames test; type: functional, organism-based
Rattus norvegicus [19] = organism: Rattus norvegicus; assay: Tested for metabolic activation counted as mean number of revertants in strains TA98, TA100, TA1535, and TA1538, three plates per treatment at 0.06 mg per plate, without activation in the absence of S-9 rat liver homogenates in Ames test; type: functional, organism-based
Rattus norvegicus [20] = organism: Rattus norvegicus; assay: Tested for metabolic activation counted as mean number of revertants in strains TA98, TA100, TA1535, and TA1538, three plates per treatment at 0.6 mg per plate, without activation in the absence of S-9 rat liver homogenates in Ames test; type: functional, organism-based
Rattus norvegicus [21] = organism: Rattus norvegicus; assay: Tested for metabolic activation counted as mean number of revertants in strains TA98, TA100, TA1535, and TA1538, three plates per treatment at 0.6 mg per plate, with activation provided by S-9 rat liver in Ames test; type: functional
Rattus norvegicus [22] = organism: Rattus norvegicus; assay: Tested for metabolic activation counted as mean number of revertants in three plates per treatment at 0.06 mg per plate, with activation provided by S-9 rat liver homogenates in Ames test; type: functional, organism-based
Rattus norvegicus [23] = organism: Rattus norvegicus; assay: Tested for metabolic activation counted as mean number of revertants in strains TA98, TA100, TA1535, and TA1538, three plates per treatment at 0.2 mg per plate, without activation in the absence of S-9 rat liver homogenates in Ames test; type: functional, organism-based
[24] = target: T1, Polyunsaturated fatty acid 5-lipoxygenase; assay: Ability to inhibit the rat Lipoxygenase in vitro was determined; summary of the method: as §2

COC(=O)CCC(=O)N(O)c1cccc(OCc2ccc3ccccc3n2)c1
Mean no. of revertants (Rattus norvegicus [1]): 9
Mean no. of revertants (Rattus norvegicus [2]): 15
Mean no. of revertants (Rattus norvegicus [3]): 31
inhibition in vivo at 50 mg/kg (Cavia porcellus): 76%
Mean no. of revertants (Rattus norvegicus [4]): 16
inhibition [5]: 97%
Mean no. of revertants (Rattus norvegicus [6]): 13
Mean no. of revertants (Rattus norvegicus [7]): 10
Mean no. of revertants (Rattus norvegicus [8]): 13
Mean no. of revertants (Rattus norvegicus [9]): 12
Mean no. of revertants (Rattus norvegicus [10]): 716

COC(=O)CCC(=O)N(O)c1cccc(OCc2nc3ccccc3s2)c1
inhibition in vivo at 50 mg/kg (Cavia porcellus): 6%
IC50 [11]: 0.36 µM
inhibition [5]: 79%

COC(=O)CCC(=O)N(C)c1cccc(OCc2nc3ccccc3s2)c1
inhibition in vivo at 50 mg/kg (Cavia porcellus): 19%
IC50 [11]: 21 µM

O=C(O)CCC(=O)Nc1cccc(OCc2nc3ccccc3s2)c1
inhibition [12]: < 50%

O=C1CCC(=O)N1c1cccc(OCc2ccc3ccccc3n2)c1
Mean no. of revertants (Rattus norvegicus [1]): 9
Mean no. of revertants (Rattus norvegicus [2]): 6
Mean no. of revertants (Rattus norvegicus [3]): 43
inhibition [12]: < 50%
inhibition in vivo at 50 mg/kg (Cavia porcellus): 26%
Mean no. of revertants (Rattus norvegicus [4]): 7
Mean no. of revertants (Rattus norvegicus [6]): 5
Mean no. of revertants (Rattus norvegicus [7]): 7
Mean no. of revertants (Rattus norvegicus [8]): 12
Mean no. of revertants (Rattus norvegicus [9]): 8
Mean no. of revertants (Rattus norvegicus [10]): 45

COC(=O)C1CC(=O)N(c2cccc(OCc3nc4ccccc4n3C)c2)C1 (centres undefined)
inhibition [12]: < 50%

COC(=O)CCC(=O)Nc1cccc(OCc2nc3ccccc3n2C)c1
inhibition in vivo at 50 mg/kg (Cavia porcellus): 60%
IC50 [13]: 7.2 µM

COC(=O)C1CC(=O)N(c2cccc(OCc3ccc4ccccc4n3)c2)C1 (centres undefined)
Mean no. of revertants (Rattus norvegicus [14]): 12
Mean no. of revertants (Rattus norvegicus [15]): 10
Mean no. of revertants (Rattus norvegicus [16]): 475
inhibition in vivo at 50 mg/kg (Cavia porcellus): 29%
IC50 [11]: 19.1 µM
Mean no. of revertants (Rattus norvegicus [17]): 84
Mean no. of revertants (Rattus norvegicus [18]): 10
Mean no. of revertants (Rattus norvegicus [19]): 13
Mean no. of revertants (Rattus norvegicus [20]): 421
Mean no. of revertants (Rattus norvegicus [21]): 15
Mean no. of revertants (Rattus norvegicus [22]): 10
Mean no. of revertants (Rattus norvegicus [23]): 16

COC(=O)CCC(=O)Nc1cccc(OCc2nc3ccccc3s2)c1
inhibition in vivo at 50 mg/kg (Cavia porcellus): 63%
IC50 [24]: 15.7 µM

COC(=O)C1CC(=O)N(c2cccc(OCc3nc4ccccc4o3)c2)C1 (centres undefined)
IC50 [11]: 30 µM

COC(=O)CCC(=O)Nc1cccc(OCc2cc3ccccc3o2)c1
inhibition in vivo at 50 mg/kg (Cavia porcellus): 12%
IC50 [11]: 17.9 µM

COC(=O)CCC(=O)Nc1cccc(OCc2ccccn2)c1
inhibition [12]: < 50%
